Data on eleven molecules can be found in publication PMC6720533 (Biomolecules & Therapeutics, 2019).

The target of one assay is recombinant human CK2α1 (Homo sapiens, UniProt P68400). The experiment in a line: CK2 kinase activity assay. It counts as biochemical. To be noted: 10 μM ATP, 60 min. Put shortly:
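Recombinant human CK2α1 (50 ng) was incubated with 2.5 μg CK2α1 substrate, 10 μM ATP, and test compound, reference inhibitor or DMSO for 60 min at room temperature. ADP-Glo reagent stopped the reaction and depleted remaining ATP. Detection reagent then converted ADP to ATP for luciferase/luciferin luminescence, which tracks the ADP formed as the measure of kinase activity.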

For a further assay, the system named is Jurkat cells. Kind of assay: WST-1 metabolic activity assay. The following applies: Homo sapiens, 72 h, read-out: metabolic activity. The format is cell-based. The method in brief: (§1)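 Test compound came from a 10 mM DMSO stock. Cells were seeded at 5×10^4/well in triplicate with 5 or 10 μM final compound; controls got matched DMSO. After 72 h at 37°C, 5% CO2, WST-1 was added for a further 3 h. Absorbance was read at 450 nm (reference 620 nm), and metabolic activity given as % of DMSO control.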

A further assay relates to RS4;11 cells. Kind of assay: WST-1 metabolic activity assay. To be noted: Homo sapiens, RS4-11, 72 h, read-out: metabolic activity. The format is cell-based. Put shortly: as §1
For orientation: Tetrazolium dyes change colour on reduction, which living cells bring about.

A further assay deals with SEM cells. Kind of assay: WST-1 metabolic activity assay. The format is cell-based. The following applies: Homo sapiens, 72 h, read-out: metabolic activity. The method in brief: as §1
The next assay relates to CEM cells. The experiment in a line: WST-1 metabolic activity assay. It counts as cell-based. To be noted: Homo sapiens, CCRF-CEM, 72 h, read-out: metabolic activity. Put shortly: as §1

recombinant human CK2α1, sequence (P68400 whole entry): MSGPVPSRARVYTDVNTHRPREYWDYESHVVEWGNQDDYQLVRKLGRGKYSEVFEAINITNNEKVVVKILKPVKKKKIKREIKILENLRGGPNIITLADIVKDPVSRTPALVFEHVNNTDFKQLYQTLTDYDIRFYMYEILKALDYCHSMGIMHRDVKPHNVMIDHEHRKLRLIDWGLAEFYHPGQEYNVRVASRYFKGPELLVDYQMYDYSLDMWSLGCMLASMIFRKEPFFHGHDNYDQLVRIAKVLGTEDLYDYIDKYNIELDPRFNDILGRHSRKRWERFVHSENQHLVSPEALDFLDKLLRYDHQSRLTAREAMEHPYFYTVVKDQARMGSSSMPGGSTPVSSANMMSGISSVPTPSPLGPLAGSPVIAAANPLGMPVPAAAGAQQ

For the molecule `O=C(O)c1ccc2c(c1)nc(Nc1cccc(Cl)c1)c1ccncc12` [CX-4945, reference compound], on recombinant human CK2α1 (0.1 μM), the CK2 enzyme activity result was “Reduction of CK2 enzyme activity”. Further, the “CK2 enzyme activity compared to DMSO (100%)” value at recombinant human CK2α1 (1 μM) stood at 3.4 ± 0.3%.
Take `CC(=O)c1ccc2c(=O)n3c(nc2c1)-c1ccccc1C3` [FX-1, 7-Acetylisoindolo[1,2-b]quinazolin-10(12H)-one]: in the assay with Jurkat cells, the viability at 5 µM was found to be 93.4% and the viability at 10 µM turned out to be 68.5 ± 14.8%. Further, in the assay with RS4;11 cells, the activity at 5 µM came to 99.3% and the activity at 10 µM was 94.4%. Also, in the assay with SEM cells, the activity at 5 µM is 107% and the activity at 10 µM amounted to 97.7%. Also, in the assay with CEM cells, the viability at 5 µM stood at 87.1% and the viability at 10 µM was determined as 83.9%.
As to `O=c1c2ccc(F)cc2nc2n1Cc1ccccc1-2` [FX-2, 7-Fluoroisoindolo[1,2-b]quinazolin-10(12H)-one], in the assay with Jurkat cells, the viability at 5 µM was found to be 81.3% and the viability at 10 µM is 54.3%. Besides, in the assay with RS4;11 cells, the activity at 5 µM worked out at 97.3% and the activity at 10 µM amounted to 79.8%. For the same molecule, in the assay on SEM cells, the activity at 5 µM was found to be 100% and the activity at 10 µM worked out at 69.8%. Besides, in the assay on CEM cells, the viability at 5 µM was determined as 86.3% and the viability at 10 µM is 77.2%.
As for `O=c1c2cc(Cl)ccc2nc2n1Cc1ccccc1-2` [FX-3, 8-Chloroisoindolo[1,2-b]quinazolin-10(12H)-one], in the assay with Jurkat cells, the viability at 5 µM came out at 57.9% and the viability at 10 µM came to 77%. For the same molecule, in the assay with RS4;11 cells, the activity at 5 µM came to 73.8% and the activity at 10 µM is 40.2%. Moreover, in the assay with SEM cells, the activity at 5 µM was 32% and the activity at 10 µM is 26.7%. Also, in the assay on CEM cells, the viability at 5 µM amounted to 76.2% and the viability at 10 µM worked out at 86%.
With `Cc1ccc2c(=O)n3c(nc2c1)-c1ccccc1C3` [FX-4, 7-Methylisoindolo[1,2-b]quinazolin-10(12H)-one], the viability at 5 µM in the assay on Jurkat cells came out at 90.4%; in the assay on CEM cells it was 102%. Also, the viability at 10 µM in the assay on Jurkat cells turned out to be 86.6%; in the assay with CEM cells it was 90.6%. Besides, the activity at 5 µM in the assay with RS4;11 cells is 91.2%; in the assay on SEM cells, 96.8%. Further, the activity at 10 µM with RS4;11 cells is 85.9%; in the assay on SEM cells, 64.9%.
For `Cc1ccc2c(=O)n3c(nc2c1)-c1ccc(F)cc1C3` [FX-5, 2-Fluoro-7-methylisoindolo[1,2-b]quinazolin-10(12H)-one], the viability at 5 µM is 94% in the assay with Jurkat cells and 101% in the assay on CEM cells. The viability at 10 µM turned out to be 96.5% in the assay on Jurkat cells and 95% with CEM cells. The figures for the activity at 5 µM in the assay with RS4;11 cells and with SEM cells were 91.4% and 91.7%, respectively. Moreover, the activity at 10 µM was 86.7% with RS4;11 cells and 74.7% in the assay with SEM cells.
On to `O=c1c2ccccc2nc2n1Cc1cc(F)ccc1-2` [FX-6, 2-Fluoroisoindolo[1,2-b]quinazolin-10(12H)-one], for which, in the assay on Jurkat cells, the viability at 5 µM was found to be 105% and the viability at 10 µM was found to be 97.5%. In addition, in the assay with RS4;11 cells, the activity at 5 µM came to 76.6% and the activity at 10 µM turned out to be 67.1%. Further, in the assay with SEM cells, the activity at 5 µM came out at 72.1% and the activity at 10 µM was 51.4%. Moreover, in the assay with CEM cells, the viability at 5 µM was 93.2% and the viability at 10 µM amounted to 107%.
As for `Cc1ccc2nc3n(c(=O)c2c1)Cc1ccccc1-3` [FX-7, 8-Methylisoindolo[1,2-b]quinazolin-10(12H)-one], in the assay with Jurkat cells, the viability at 5 µM is 91.4% and the viability at 10 µM was determined as 84.3%. In addition, in the assay on RS4;11 cells, the activity at 5 µM is 61.3% and the activity at 10 µM is 49.4%. Also, in the assay on SEM cells, the activity at 5 µM is 52.1% and the activity at 10 µM amounted to 25.2%. Moreover, in the assay on CEM cells, the viability at 5 µM was 96.1% and the viability at 10 µM came out at 85%.
On to `Cc1cc(C)c2nc3n(c(=O)c2c1)Cc1ccccc1-3` [FX-8, 6,8-Dimethylisoindolo[1,2-b]quinazolin-10(12H)-one], for which, in the assay with Jurkat cells, the viability at 5 µM worked out at 95.2% and the viability at 10 µM worked out at 92.5%. Moreover, in the assay with RS4;11 cells, the activity at 5 µM is 61.5% and the activity at 10 µM worked out at 55.8%. In the assay with SEM cells, the activity at 5 µM amounted to 23.3% and the activity at 10 µM is 14.5%. Also, in the assay on CEM cells, the viability at 5 µM is 97% and the viability at 10 µM is 85%.
For `COc1ccc2c(N)nc(-c3ccccc3)cc2c1` [FX-42, 6-Methoxy-3-phenylisoquinolin-1-amine], in the assay with Jurkat cells, the viability at 5 µM was found to be 88.4% and the viability at 10 µM turned out to be 32.4%. Also, in the assay with SEM cells, the activity at 5 µM is 66.7% and the activity at 10 µM came to 24.5%.
The corresponding values for `Cc1ccc2cc(-c3ccccc3)nc(N)c2c1` [FX-43, 7-Methyl-3-phenylisoquinolin-1-amine] are 107%, 104%, 94.7% and 94.3%.
